Activity calls are given as the source filed them.
What was measured:
Mus musculus [1] = experiment: Antihyperalgesic activity against streptozotocin-induced hyperalgesia in Swiss albino mouse […] assessed as licking latency time at 30 mg/kg, po after 45 mins by hot plate test (reference value: 10.4 +/- 0.8 secs); type: functional
Rattus norvegicus [2] = experiment: Antinociceptive activity in Sprague-Dawley rat mononeuropathy pain model assessed as increase in injured paw pressure at 3 mg/kg, po after 15 mins by paw pressure test relative to non-treated control; type: functional
Method in brief: (§1)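 Chronic constriction injury: loose ligatures placed on the common sciatic nerve under chloral hydrate; contralateral sham dissection. Tested 14 days after surgery. Paw pressure applied at 32 g/s; threshold taken as the force causing the first struggle; cut-off 250 g; pretest outliers (<40 g or >75 g) excluded. Oral dosing in 10 ml/kg; read at 15, 30 and 45 min; compared with a CMC-treated group.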

Rattus norvegicus [3] = experiment: Toxicity in Sprague-Dawley rat mononeuropathy pain model assessed as effect on contralateral paw pressure at 30 mg/kg, po after 15 mins by paw pressure test; type: organism-based; design: dose 30 mg/kg, route oral; conditions: in vivo, 0.25 h
Method in brief: (§2)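 Same sciatic-ligation rat model, 14 days after surgery. Threshold measured on the non-operated contralateral hind paw by analgesimeter at 32 g/s; first-struggle endpoint; 250 g cut-off; pretest rats outside 40–75 g rejected. Compound given po in 10 ml/kg; readings at 15, 30 and 45 min.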

Mus musculus [4] = experiment: Antihyperalgesic activity against streptozotocin-induced hyperalgesia in Swiss albino mouse […] assessed as licking latency time at 30 mg/kg, po after 15 mins by hot plate test (reference value: 10.4 +/- 0.8 secs); type: functional
Rattus norvegicus [5] = experiment: Antinociceptive activity in Sprague-Dawley rat mononeuropathy pain model assessed as increase in injured paw pressure at 10 mg/kg, po after 15 mins by paw pressure test relative to non-treated control; type: functional; method in brief: as §1
[6] = Displacement of [3H]Ro151788 from GABA(A)/BzR in bovine cerebral cortex membrane; type: cell membranes, Bos taurus
Method in brief: (§3)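 Bovine cerebral cortex membranes in 50 mM Tris-citrate pH 7.4; [3H]flumazenil displacement. Compounds first tested at a fixed 10 µM; Ki determined only when inhibition exceeded 80%, using at least six concentrations. Five experiments run in triplicate; IC50 obtained by iterative curve fitting and converted to Ki with the Cheng–Prusoff equation.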

Rattus norvegicus [7] = experiment: Antinociceptive activity in Sprague-Dawley rat mononeuropathy pain model assessed as increase in injured paw pressure at 10 mg/kg, po after 45 mins by paw pressure test relative to non-treated control; type: functional; method in brief: as §1
Rattus norvegicus [8] = experiment: Toxicity in Sprague-Dawley rat mononeuropathy pain model assessed as effect on contralateral paw pressure at 30 mg/kg, po after 45 mins by paw pressure test; type: organism-based; design: dose 30 mg/kg, route oral; conditions: in vivo, 0.75 h; method in brief: as §2
Rattus norvegicus [9] = experiment: Antinociceptive activity in Sprague-Dawley rat mononeuropathy pain model assessed as increase in injured paw pressure at 30 mg/kg, po after 45 mins by paw pressure test relative to non-treated control; type: functional; method in brief: as §1
Mus musculus [10] = experiment: Anxiolytic-like activity in Swiss albino mouse at 10 mg/kg, po after 30 mins by light/dark box test; type: functional, organism-based; design: dose 10 mg/kg
Method in brief: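 Male Swiss mice tested in a two-compartment light/dark box. Transfers between compartments and time spent in the lit side recorded. Compound given po 30 min before testing, in 10 ml/kg; flumazenil given i.p. for antagonism; 8 mice per group.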

Mus musculus [11] = experiment: Antihyperalgesic activity Swiss albino mouse […] assessed as licking latency time at 30 mg/kg, po after 45 mins by hot plate test (reference value: 14.9 +/- 1.1 secs); type: functional
Method in brief: (§4)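 Hot plate at 52.5 ± 0.1 °C in non-diabetic male Swiss mice. Latency to licking of fore or hind paws was timed before dosing and every 15 min up to 60 min after oral dosing. Mice with pretest latencies below 12 s or above 18 s were excluded. Cut-off was 45 s.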

Rattus norvegicus [12] = experiment: Antinociceptive activity in Sprague-Dawley rat mononeuropathy pain model assessed as increase in injured paw pressure at 30 mg/kg, po after 15 mins by paw pressure test relative to non-treated control; type: functional; method in brief: as §1
Rattus norvegicus [13] = experiment: Toxicity in Sprague-Dawley rat mononeuropathy pain model assessed as effect on contralateral paw pressure at 30 mg/kg, po after 30 mins by paw pressure test; type: organism-based; design: dose 30 mg/kg, route oral; conditions: in vivo, 0.5 h; method in brief: as §2
Mus musculus [14] = experiment: Anticonvulsant activity in Swiss albino mouse […] assessed as protection against intraperitoneally administered pentylenetetrazol-induced seizures at 30 mg/kg, po after 30 mins; type: functional
Method in brief: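 Male Swiss albino mice. Compounds given po and PTZ 90 mg/kg injected 30 min later; PTZ was dissolved in 0.9% NaCl saline. Clonic generalized convulsions were recorded over 30 min. Each value is the mean of 10 mice. The methods give the PTZ route as s.c. and the table footnote gives it as ip.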

Bos taurus = organism: Bos taurus; experiment: Displacement of [3H]Ro151788 from GABA(A)/BzR in bovine cerebral cortex membrane at 10 uM; type: cell membranes; method in brief: as §3
Rattus norvegicus [15] = experiment: Antinociceptive activity in Sprague-Dawley rat mononeuropathy pain model assessed as increase in injured paw pressure at 3 mg/kg, po after 45 mins by paw pressure test relative to non-treated control; type: functional; method in brief: as §1
Rattus norvegicus [16] = experiment: Toxicity in Sprague-Dawley rat mononeuropathy pain model assessed as effect on contralateral paw pressure at 3 mg/kg, po after 15 mins by paw pressure test; type: organism-based; design: dose 3 mg/kg, route oral; conditions: in vivo, 0.25 h; method in brief: as §2
Rattus norvegicus [17] = experiment: Toxicity in Sprague-Dawley rat mononeuropathy pain model assessed as effect on contralateral paw pressure at 10 mg/kg, po after 45 mins by paw pressure test; type: organism-based; design: dose 10 mg/kg, route oral; conditions: in vivo, 0.75 h; method in brief: as §2
Rattus norvegicus [18] = experiment: Toxicity in Sprague-Dawley rat mononeuropathy pain model assessed as effect on contralateral paw pressure at 3 mg/kg, po after 45 mins by paw pressure test; type: organism-based; design: dose 3 mg/kg, route oral; conditions: in vivo, 0.75 h; method in brief: as §2
Mus musculus [19] = experiment: Antihyperalgesic activity against streptozotocin-induced hyperalgesia in Swiss albino mouse […] assessed as licking latency time at 30 mg/kg, po after 60 mins by hot plate test (reference value: 10.4 +/- 0.8 secs); type: functional
Rattus norvegicus [20] = experiment: Antinociceptive activity in Sprague-Dawley rat mononeuropathy pain model assessed as increase in injured paw pressure at 3 mg/kg, po after 30 mins by paw pressure test relative to non-treated control; type: functional; method in brief: as §1
Rattus norvegicus [21] = experiment: Toxicity in Sprague-Dawley rat mononeuropathy pain model assessed as effect on contralateral paw pressure at 10 mg/kg, po after 15 mins by paw pressure test; type: organism-based; design: dose 10 mg/kg, route oral; conditions: in vivo, 0.25 h; method in brief: as §2
Mus musculus [22] = experiment: Analgesic activity in Swiss albino mouse abdominal constriction model assessed as decrease in number of acetic acid-induced writhing at 10 to 30 mg/kg, po after 30 mins; type: functional, organism-based; conditions: Abdomen
Method in brief: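 Male Swiss albino mice (23–30 g). Compounds given po in 1% CMC vehicle 30 min before the test. Acetic acid 0.6% injected i.p. at 10 ml/kg. Stretching movements were counted for 10 min, starting 5 min after the acetic acid injection. 8–15 mice per group.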

Mus musculus [23] = experiment: Antihyperalgesic activity Swiss albino mouse […] assessed as licking latency time at 30 mg/kg, po after 30 mins by hot plate test (reference value: 14.9 +/- 1.1 secs); type: functional; method in brief: as §4
Rattus norvegicus [24] = experiment: Antinociceptive activity in Sprague-Dawley rat mononeuropathy pain model assessed as increase in injured paw pressure at 30 mg/kg, po after 30 mins by paw pressure test relative to non-treated control; type: functional; method in brief: as §1
Rattus norvegicus [25] = experiment: Toxicity in Sprague-Dawley rat mononeuropathy pain model assessed as effect on contralateral paw pressure at 10 mg/kg, po after 30 mins by paw pressure test; type: organism-based; design: dose 10 mg/kg, route oral; conditions: in vivo, 0.5 h; method in brief: as §2
Mus musculus [26] = experiment: Antihyperalgesic activity Swiss albino mouse […] assessed as licking latency time at 30 mg/kg, po after 15 mins by hot plate test (reference value: 14.9 +/- 1.1 secs); type: functional; method in brief: as §4
Mus musculus [27] = experiment: Antihyperalgesic activity Swiss albino mouse […] assessed as licking latency time at 30 mg/kg, po after 60 mins by hot plate test (reference value: 14.9 +/- 1.1 secs); type: functional; method in brief: as §4
Rattus norvegicus [28] = experiment: Toxicity in Sprague-Dawley rat mononeuropathy pain model assessed as effect on contralateral paw pressure at 3 mg/kg, po after 30 mins by paw pressure test; type: organism-based; design: dose 3 mg/kg, route oral; conditions: in vivo, 0.5 h; method in brief: as §2
Mus musculus [29] = experiment: Antihyperalgesic activity against streptozotocin-induced hyperalgesia in Swiss albino mouse […] assessed as licking latency time at 30 mg/kg, po after 30 mins by hot plate test (reference value: 10.4 +/- 0.8 secs); type: functional
Rattus norvegicus [30] = experiment: Antinociceptive activity in Sprague-Dawley rat mononeuropathy pain model assessed as increase in injured paw pressure at 10 mg/kg, po after 30 mins by paw pressure test relative to non-treated control; type: functional; method in brief: as §1

Ki [6]: 0.109 nM
inhibition (Bos taurus): > 80%
SMILES: [O-][n+]1nc2c(I)cnn2c2cc(NCc3ccccc3)ccc21
Time (Mus musculus [1]): 17.3 s
Activity (Rattus norvegicus [2]): 41.4 g
Activity (Rattus norvegicus [3]): 61.7 g
Time (Mus musculus [4]): 16.6 s
Activity (Rattus norvegicus [5]): 49.5 g
Activity (Rattus norvegicus [7]): 36.7 g
Activity (Rattus norvegicus [8]): 62.2 g
Activity (Rattus norvegicus [9]): 38.1 g
Activity (Mus musculus [10]): Active
Time (Mus musculus [11]): 15.8 s
Activity (Rattus norvegicus [12]): 46.4 g
Activity (Rattus norvegicus [13]): 58.9 g
Activity (Mus musculus [14]): 10%
Activity (Rattus norvegicus [15]): 31.2 g
Activity (Rattus norvegicus [16]): 62.3 g
Activity (Rattus norvegicus [17]): 61.2 g
Activity (Rattus norvegicus [18]): 60.7 g
Time (Mus musculus [19]): 17.9 s
Activity (Rattus norvegicus [20]): 33.8 g
Activity (Rattus norvegicus [21]): 64.8 g
Activity (Mus musculus [22]): inactive
Time (Mus musculus [23]): 16.9 s
Activity (Rattus norvegicus [24]): 42.3 g
Activity (Rattus norvegicus [25]): 61.5 g
Time (Mus musculus [26]): 16.3 s
Time (Mus musculus [27]): 16.3 s
Activity (Rattus norvegicus [28]): 59.5 g
Time (Mus musculus [29]): 16.4 s
Activity (Rattus norvegicus [30]): 44.8 g

From ChEMBL document CHEMBL2176871, “Development of ligands at γ-aminobutyrric acid type A (GABAA) receptor subtype as new agents for pain relief” (Bioorg Med Chem, 2011)
